Experiments:
PC-3 = assay: Cytotoxicity against human PC3 cells after 48 hrs by SRB assay; type: functional, cell-based; conditions: PC-3, 48 h
In short: (§1)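 SRB protein-staining microculture growth assay following the Monks method. Cells were detached with 0.1% (w/v) trypsin-EDTA, counted by hemocytometer and diluted in complete medium to 5 × 10⁴ cells/mL (K-562, MCF-7), 7.5 × 10⁴ cells/mL (U-251, PC-3) or 10 × 10⁴ cells/mL (HCT-15). DMSO stocks were tested at 100, 31, 10, 3.1 and 1. After 48 h, cells were fixed in situ with 50% TCA for 60 min at 4 °C. IC50 is the mean of three experiments.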

U-251 = assay: Cytotoxicity against human U251 cells after 48 hrs by SRB assay; type: functional, cell-based; conditions: U-251, 48 h; in short: as §1
K562 = assay: Cytotoxicity against human K562 cells after 48 hrs by SRB assay; type: functional, cell-based; conditions: K562, 48 h; in short: as §1
HCT-15 = assay: Cytotoxicity against human HCT15 cells after 48 hrs by SRB assay; type: functional, cell-based; conditions: HCT-15, 48 h; in short: as §1
MCF7 = assay: Cytotoxicity against human MCF7 cells after 48 hrs by SRB assay; type: functional, cell-based; conditions: MCF7, 48 h; in short: as §1
[1] = Inhibition of Marthasterias glacialis oocyte CDK1/Cyclin B
[2] = target: Cyclin-dependent kinase 5/CDK5 activator 1 (Homo sapiens, UniProt Q00535); assay: Inhibition of recombinant CDK5/p25 expressed in Escherichia coli
[3] = target: Glycogen synthase kinase-3 beta (Homo sapiens, UniProt P49841); assay: Inhibition of GSK3-beta expressed in Sf9 cells
Sequence of Glycogen synthase kinase-3 beta (P49841 whole entry): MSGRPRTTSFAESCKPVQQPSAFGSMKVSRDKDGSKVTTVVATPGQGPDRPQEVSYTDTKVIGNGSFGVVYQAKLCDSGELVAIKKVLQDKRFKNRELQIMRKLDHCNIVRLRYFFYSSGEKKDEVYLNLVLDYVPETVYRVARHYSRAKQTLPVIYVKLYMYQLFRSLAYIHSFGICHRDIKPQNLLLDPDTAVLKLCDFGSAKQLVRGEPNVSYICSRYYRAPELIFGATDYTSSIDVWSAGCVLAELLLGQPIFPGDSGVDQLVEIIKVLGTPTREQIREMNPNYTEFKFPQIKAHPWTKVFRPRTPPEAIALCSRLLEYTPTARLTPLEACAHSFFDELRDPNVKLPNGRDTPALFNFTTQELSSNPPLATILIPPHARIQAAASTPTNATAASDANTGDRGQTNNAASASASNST

Sequence of Cyclin-dependent kinase 5/CDK5 activator 1 (Q00535 whole entry): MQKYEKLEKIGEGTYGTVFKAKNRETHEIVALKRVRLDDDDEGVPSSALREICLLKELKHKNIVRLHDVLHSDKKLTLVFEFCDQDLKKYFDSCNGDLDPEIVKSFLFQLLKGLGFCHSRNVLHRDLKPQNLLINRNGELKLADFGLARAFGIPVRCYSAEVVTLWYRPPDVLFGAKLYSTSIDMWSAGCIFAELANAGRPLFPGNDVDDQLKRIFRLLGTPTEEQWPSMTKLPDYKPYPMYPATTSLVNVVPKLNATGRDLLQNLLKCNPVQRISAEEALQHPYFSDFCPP
Sequence of Cyclin-dependent kinase 5/CDK5 activator 1 (Q15078 whole entry, further chain): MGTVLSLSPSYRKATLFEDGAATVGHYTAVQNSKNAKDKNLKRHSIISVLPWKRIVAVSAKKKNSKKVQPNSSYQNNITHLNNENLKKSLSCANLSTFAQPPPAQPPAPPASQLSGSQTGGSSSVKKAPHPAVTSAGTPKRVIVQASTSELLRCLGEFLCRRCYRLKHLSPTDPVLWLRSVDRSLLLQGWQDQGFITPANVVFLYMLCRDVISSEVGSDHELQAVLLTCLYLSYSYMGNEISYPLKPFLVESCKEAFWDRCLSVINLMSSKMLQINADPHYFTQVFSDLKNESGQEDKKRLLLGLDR

With `CC1(C)CNC(=O)c2cc3n(c2C1)CCc1cc(Br)ccc1-3` as the compound, how does the IC50 (PC-3) read?
Its IC50 is 33.6 µM.

What about the IC50 (U-251) of the same compound?
The IC50 was 18.1 µM.

And the IC50 (K562)?
The IC50 was 36.1 µM.

What about the IC50 (HCT-15) of the same compound?
Its IC50 is 25.6 µM.

What about the IC50 (MCF7) of the same compound?
Its IC50 is 43.1 µM.

And the IC50 [1]?
The IC50 was greater than 10 µM.

What about the IC50 [2] of the same compound?
Its IC50 is greater than 10 µM.

What about the IC50 [3] of the same compound?
The IC50 was greater than 10 µM.

With `COc1ccc2c(c1)CCn1c-2cc2c1CC(C)(C)CNC2=O` as the compound, how does the IC50 (PC-3) read?
The IC50 was greater than 100 µM.

What about the IC50 (U-251) of the same compound?
Its IC50 is greater than 100 µM.

And the IC50 (K562)?
The IC50 was greater than 100 µM.

And the IC50 (HCT-15)?
The IC50 was greater than 100 µM.

And the IC50 (MCF7)?
The IC50 was greater than 100 µM.

For `CC1(C)CNC(=O)c2cc(-c3ccc([N+](=O)[O-])cc3)n(-c3ccc(Cl)cc3)c2C1`, which IC50 (PC-3) is on record?
The IC50 was 17.4 µM.

What about the IC50 (U-251) of the same compound?
The IC50 was 28.8 µM.

And the IC50 (K562)?
Its IC50 is 15.1 µM.

What about the IC50 (HCT-15) of the same compound?
Its IC50 is 20 µM.

What about the IC50 (MCF7) of the same compound?
The IC50 was 51.7 µM.

For `CC1(C)CNC(=O)c2cc3n(c2C1)CCc1cc(Cl)ccc1-3`, which IC50 (PC-3) is on record?
Its IC50 is greater than 100 µM.

What about the IC50 (U-251) of the same compound?
The IC50 was greater than 100 µM.

What about the IC50 (K562) of the same compound?
Its IC50 is greater than 100 µM.

And the IC50 (HCT-15)?
Its IC50 is 39.6 µM.

What about the IC50 (MCF7) of the same compound?
The IC50 was greater than 100 µM.

Which results are given for `CC1(C)CNC(=O)c2cc3n(c2C1)CCc1ccccc1-3`?
IC50 (PC-3): > 100 µM; IC50 (U-251): > 100 µM; IC50 (K562): > 100 µM; IC50 (HCT-15): > 100 µM; IC50 (MCF7): > 100 µM

With `CC1(C)CC(=O)c2cc3n(c2C1)CCc1cc(Br)ccc1-3` as the compound, how does the IC50 (PC-3) read?
The IC50 was 50.6 µM.

What about the IC50 (U-251) of the same compound?
The IC50 was 53.3 µM.

What about the IC50 (K562) of the same compound?
The IC50 was 23.9 µM.

What about the IC50 (HCT-15) of the same compound?
Its IC50 is 36 µM.

And the IC50 (MCF7)?
Its IC50 is 35 µM.

Which results are given for `COc1ccc2c(c1)CCn1c-2cc2c1CC(C)(C)CC2=O`?
IC50 (PC-3): > 100 µM; IC50 (U-251): > 100 µM; IC50 (K562): 57.5 µM; IC50 (HCT-15): > 100 µM; IC50 (MCF7): > 100 µM

Which results are given for `CC1(C)CC(=O)c2cc3n(c2C1)CCc1cc(Cl)ccc1-3`?
IC50 (PC-3): > 100 µM; IC50 (U-251): > 100 µM; IC50 (K562): 10.2 µM; IC50 (HCT-15): 24.8 µM; IC50 (MCF7): 41.8 µM

What does the source list for `CC1(C)CNC(=O)c2cc(-c3ccc([N+](=O)[O-])cc3)n(-c3ccc(Br)cc3)c2C1`?
IC50 (PC-3): 21.1 µM; IC50 (U-251): 25.6 µM; IC50 (K562): > 100 µM; IC50 (HCT-15): > 100 µM; IC50 (MCF7): > 100 µM

For `CC1(C)CNC(=O)c2cc3n(c2C1)CCc1cc(F)ccc1-3`, which IC50 (PC-3) is on record?
Its IC50 is greater than 100 µM.

And the IC50 (U-251)?
The IC50 was greater than 100 µM.

And the IC50 (K562)?
Its IC50 is 33.7 µM.

What about the IC50 (HCT-15) of the same compound?
Its IC50 is greater than 100 µM.

And the IC50 (MCF7)?
The IC50 was 54.5 µM.

And the IC50 [1]?
Its IC50 is greater than 10 µM.

And the IC50 [2]?
Its IC50 is greater than 10 µM.

What about the IC50 [3] of the same compound?
The IC50 was greater than 10 µM.

Which IC50 (PC-3) does the source give for `CC1(C)CC(=O)c2cc3n(c2C1)CCc1ccccc1-3` here?
The IC50 was greater than 100 µM.

And the IC50 (U-251)?
The IC50 was greater than 100 µM.

And the IC50 (K562)?
Its IC50 is 36.8 µM.

What about the IC50 (HCT-15) of the same compound?
The IC50 was greater than 100 µM.

And the IC50 (MCF7)?
Its IC50 is greater than 100 µM.

What does the source list for `CC1(C)CNC(=O)c2cc3n(c2C1)CCc1cc([N+](=O)[O-])ccc1-3`?
IC50 (PC-3): 25.8 µM; IC50 (U-251): > 100 µM; IC50 (K562): > 100 µM; IC50 (HCT-15): 29.5 µM; IC50 (MCF7): 43.1 µM; IC50 [1]: > 10 µM; IC50 [2]: > 10 µM; IC50 [3]: > 10 µM

For `CC1(C)CC(=O)c2cc3n(c2C1)CCc1cc([N+](=O)[O-])ccc1-3`, which IC50 (PC-3) is on record?
The IC50 was greater than 100 µM.

What about the IC50 (U-251) of the same compound?
Its IC50 is greater than 100 µM.

And the IC50 (K562)?
The IC50 was 73.7 µM.

And the IC50 (HCT-15)?
Its IC50 is 16.7 µM.

And the IC50 (MCF7)?
Its IC50 is greater than 100 µM.

Which IC50 (PC-3) does the source give for `CC1(C)CC(=O)c2cc3n(c2C1)CCc1cc(F)ccc1-3` here?
Its IC50 is greater than 100 µM.

And the IC50 (U-251)?
The IC50 was greater than 100 µM.

What about the IC50 (K562) of the same compound?
The IC50 was 27.2 µM.

What about the IC50 (HCT-15) of the same compound?
Its IC50 is 65.5 µM.

What about the IC50 (MCF7) of the same compound?
Its IC50 is greater than 100 µM.

Which results are given for `O=C1Cc2c([nH]c3ccc([N+](=O)[O-])cc23)-c2ccccc2N1` [ALSTERPAULLONE]?
IC50 (PC-3): 1.12 µM; IC50 (U-251): 0.68 µM; IC50 (K562): 1.58 µM; IC50 (HCT-15): 0.62 µM; IC50 (MCF7): 1.24 µM

Which IC50 (PC-3) does the source give for `O=C1Cc2c([nH]c3ccc(Br)cc23)-c2ccccc2N1` [KENPAULLONE] here?
Its IC50 is greater than 100 µM.

What about the IC50 (U-251) of the same compound?
The IC50 was greater than 100 µM.

And the IC50 (K562)?
The IC50 was greater than 100 µM.

What about the IC50 (HCT-15) of the same compound?
Its IC50 is 23.9 µM.

And the IC50 (MCF7)?
Its IC50 is greater than 100 µM.

Source: ChEMBL document CHEMBL1152758, “Synthesis and cytotoxic activity of new azepino[3',4':4,5]pyrrolo[2,1-a]isoquinolin-12-ones” (Bioorg Med Chem, 2009)
